Rce1 inh: blocks yeast Ras-converting enzyme; Q03530; yeast membranes, quenched prenylated peptide cleavage fluorescence; calls only; actives 0.27% (n = 290,000);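 active = fall in fluorescence gain of 50% or more versus controls, with final raw signal at or below 3038400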;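 also: plate controls were neutral control wells for no effect and wells lacking membranes for full effect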
Target sequence (Q03530 whole entry, looked up): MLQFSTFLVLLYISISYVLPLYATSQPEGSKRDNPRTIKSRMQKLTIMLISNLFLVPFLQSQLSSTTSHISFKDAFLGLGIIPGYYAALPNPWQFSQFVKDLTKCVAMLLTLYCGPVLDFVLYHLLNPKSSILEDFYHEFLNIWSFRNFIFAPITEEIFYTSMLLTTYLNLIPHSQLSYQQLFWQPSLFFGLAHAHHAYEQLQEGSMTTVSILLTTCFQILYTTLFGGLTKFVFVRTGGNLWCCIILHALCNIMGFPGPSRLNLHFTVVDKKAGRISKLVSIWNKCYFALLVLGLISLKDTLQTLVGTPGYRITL
CR mimetic SO: yeast age-related superoxide inhibition as caloric restriction mimetic; S. cerevisiae aged cells, superoxide DHE fluorescence; hits give low values; AID 2690; superoxide response (% of plate mean), % at 10 µM; actives 0.18% (n = 330,000);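 active = superoxide response under a set limit, about three screen SD below normal, cut at about 65% in these data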;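 also: yeast aged for seven days with compound at 30 °C before DHE staining; 100% = average MFI of all compound-treated wells on the plate with controls excluded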
Rev-erbA mod: modulators of human Rev-erb alpha DNA binding. activity, % at 10 µM. Rev-erbα–FITC-DNA binding, fluorescence polarization, 90 min. actives 0.79% (n = 370,000);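 active = activity above about 14%, limit read from the data; passing the limit was not always enough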;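 also: 0% = DMSO wells with 35 nM protein and 100% = DMSO wells with 750 nM protein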
PG9 binder: small molecules binding HIV-1 gp120 antibody PG9; TR-FRET gp120-PG9 antibody binding; inhibition, % at 6.7 µM; actives 0.43% (n = 360,000); AID 624416; in the data active = inhibition above about 8.5%
UCH37 DUB inh: inhibitors of human deubiquitinating enzyme UCH37. Q9Y5K5. purified proteasome/UCH37, Ub-AMC cleavage fluorescence. inhibition, % (no concentration beside the values). actives 0.33% (n = 330,000). AID 588478;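 active = mean inhibition over replicate wells above about 20%, limit read from the data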;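 also: 0% = compound-free wells with enzyme and 100% = wells lacking proteasome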
Target sequence (Q9Y5K5 whole entry, looked up): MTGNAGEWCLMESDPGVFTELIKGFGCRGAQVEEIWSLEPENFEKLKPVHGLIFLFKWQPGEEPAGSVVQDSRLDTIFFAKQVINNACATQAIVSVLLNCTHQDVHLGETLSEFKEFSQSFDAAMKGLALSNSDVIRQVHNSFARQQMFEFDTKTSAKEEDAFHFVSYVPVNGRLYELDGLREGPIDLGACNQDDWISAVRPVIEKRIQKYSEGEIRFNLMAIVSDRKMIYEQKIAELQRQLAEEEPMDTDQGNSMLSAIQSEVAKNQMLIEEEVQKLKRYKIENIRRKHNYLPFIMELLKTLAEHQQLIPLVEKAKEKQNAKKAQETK
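assay system = human UCH37 enzyme supplied as purified proteasome complex | amount = proteasome at 0.15 nM in the dispensed enzyme solution | schedule = 30 min compound-proteasome preincubation then 25 min substrate reaction, room temperature | measured by = fluorescence, ex 355 nm, em 460 nm | benchmarks = no-proteasome wells (full inhibition) and compound-free wells (no inhibition)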
MIN6 prolif-1: induces beta-cell replication in MIN6 cells. MIN6 cells proliferation, ATPlite luminescence, 48 h; cells starved in 0.2% serum; 100% = growth in 10% serum. proliferation, % at 10 µM. actives 0.29% (n = 330,000);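 active = compounds whose signal lies at least 3.5 SD above the mean of all wells on their plate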;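 also: 0% = DMSO-treated cells in low-serum medium and 100% = 10% serum control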
MIN6 prolif-2: MIN6 beta-cell replication induction, confirmed; proliferation increase, % at 50 µM; 920 tested, under 10 active; AID 463095; MIN6 beta-cell proliferation, ATPlite luminescence, 48 h; cells kept in 0.2% serum; scaled between 0.2% and 10% serum; shares compounds with MIN6 prolif-1;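 active = proliferation increase above 40% at any of the four tested concentrations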
An asterisk follows results filed as active; i = inactive; x = not tested or not shown. The list is not random: actives were taken first. Their share in the collection is about 1.9%.

SMILES	Rce1 inh	CR mimetic SO	Rev-erbA mod	PG9 binder	UCH37 DUB inh	MIN6 prolif-1	MIN6 prolif-2
COc1ccc(CCN(Cc2ccccn2)C(=S)Nc2cccc(C)c2)cc1OC	i	92	2	0	-2	8.7*	-6
Cc1c(C#N)c(O)n(CCO)c(=O)c1N=Nc1ccc(S(N)(=O)=O)cc1	i	110	2	-5	21*	0	x
Cc1nc2ncnn2c(N2CCN(C(c3ccccc3)c3ccccc3)CC2)c1C	i	104	0	-1	5	-5	x
CC1CCCN(CCCNC(=O)c2nn(C)c3c2CS(=O)(=O)c2ccccc2-3)C1 (centres undefined)	i	94	-4	0	4	7.0*	0
CC(=O)N(c1ccccc1C)C1CCCC1	i	105	1	0	1	1	x
CCOC(=O)/C(C#N)=C1/C=C(C)c2ccccc2N1	i	110	5	-1	x	7.1*	-1
COCCCNC(=O)c1ccccc1Oc1ccccc1	i	94	4	-2	4	0	x
CC(C)n1c(SCc2ccc(Cl)cc2)nc2c1c(=O)[nH]c(=O)n2C	x	96	2	-1	4	5.6*	-6
CCc1noc(C)c1C(=O)Nc1ccc(F)c(F)c1	i	97	7	0	2	-1	x
Cc1cccc(-n2ncc3c(=O)[nH]c(SCC(=O)N4CC(=O)Nc5ccccc54)nc32)c1	x	97	0	2	3	11*	0
Cn1c(=O)c(C(=O)NCCc2ccc(Cl)cc2)c(O)c2ccccc21	i	80	24	-2	3	-1	x
O=C(Nc1c(Cl)cc(Cl)cc1C(=O)NCCN1CCOCC1)c1ccc(Cl)cc1Cl	i	88	0	-1	-3	8.7*	1
N#CCc1nn(-c2ccc(Cl)cc2)c(N)c1C#N	i	100	0	1	1	-2	x
CC(C)CC(c1nnnn1C(C)C)N1CCN(c2ccccc2)CC1 (centres undefined)	i	87	2	1	4	7.3*	-2
COc1ccc(Cn2c(CCCO)nc3ccccc32)cc1OC	i	82	1	-1	2	5.7*	3
O=C(NN=Cc1ccccc1)c1ccc(NC(=O)c2ccc(F)cc2)cc1	x	x	x	x	3	x	x
COC(=O)c1sc(NC(=O)CSc2nc3cccnc3n2C2CCCCC2)nc1C	i	95	0	-1	3	-5	x
CCOC(=O)c1c(NC(=O)CC)sc(C(=O)NC2CCCC2)c1C	i	101	-2	2	4	8.1*	-4
CC(=O)Nc1ccc(CN2CCCCCC2)cc1	i	103	1	0	1	5.5*	2
CCC(Cc1ccccc1)=NNC(=O)CNC(=O)c1ccc(Cl)cc1Cl	x	x	x	x	0	x	x
COc1ccc(C=NNc2nc(-c3ccc(C)cc3)c(NC(C)=O)s2)cc1	x	x	x	x	-10	x	x
O=C(NN=Cc1cccn1-c1ccc(O)cc1)c1cccc2ccccc12	x	x	x	x	-11	x	x
COc1ccccc1N1C(=O)C2C(C(=O)c3ccccc3)=NN(c3ccc(C)cc3)C2C1=O (centres undefined)	i	97	0	2	-13	-2	x
COc1ccc(C=NNC(=O)c2ccc3nc[nH]c3c2)cc1	x	x	x	x	3	x	x
CCc1nc(N)c(C#N)c(-c2cccnc2)c1C	i	101	-2	1	-1	6	x
SMILES	Rce1 inh	CR mimetic SO	Rev-erbA mod	PG9 binder	UCH37 DUB inh	MIN6 prolif-1	MIN6 prolif-2
O=C1N/C(=C\c2ccc(O)cc2)C(=O)c2ccccc21	i	121	x	x	87*	-6	x
CCC(=O)N1N=C(c2ccccc2)CC1c1ccc([N+](=O)[O-])cc1 (centres undefined)	i	101	-1	0	4	7.3*	-6
Cc1c(N=C2NC(=O)/C(=C/c3ccc(O)cc3)S2)c(=O)n(-c2ccccc2)n1C	i	102	1	-3	6	4.4*	-2
CC(=O)c1ccc(OCC(=O)NC2CCS(=O)(=O)C2)cc1 (centres undefined)	i	86	5	-1	4	5.0*	0
Cc1cc2cc(CNC(=O)c3cccc([N+](=O)[O-])c3)ccc2n1C	i	105	3	3	2	-2	x
O=C(NN=Cc1cn(-c2ccccc2)nc1-c1cccs1)c1ccncc1	x	x	x	x	-67	x	x
CCn1c(SCC(=O)N/N=C/c2ccc(OC)c(OC)c2)nc2ccccc21	i	88	8	2	x	7.8*	1
CCOC(=O)N1CCC(n2c(SCC(=O)NCc3ccccc3)nc3ccccc3c2=O)CC1	i	100	6	0	2	1	x
CCOC(=O)c1c(NS(C)(=O)=O)sc2c1CCC(C)C2 (centres undefined)	i	75	-5	1	-1	7.3*	-6
COCCC(=O)N1CCC(Oc2ccc(C(=O)N(C)C3CCCCC3)cc2)CC1	i	93	0	-1	-2	6.6*	-3
CCOc1ccc(Cl)cc1C(c1c(C)[nH][nH]c1=O)c1c(C)[nH][nH]c1=O	i	91	-7	1	4	0	x
COC(=O)[C@@H]1CC[C@H](C)[C@@H](c2ccc(C)cc2)N1C(=O)c1ccc(C=NOCC[C@@H]2C=C[C@H](OC(C)=O)[C@@H](COC(C)=O)O2)cc1	x	x	x	x	4	x	x
CC(C)c1cc(=O)[nH]c(N2CCN(Cc3ccc4c(c3)OCO4)CC2)n1	i	89	4	-2	2	8.7*	-2
Cn1c(=O)[nH]c(=O)c2c1nc1n2CCCN1CCc1ccccc1	i	96	10	-1	0	7.2*	3
O=C(Nc1ccccc1)ON=Cc1ccncc1	x	x	x	x	6	x	x
c1cncc(-c2nc(N3CCOCC3)c3ccccc3n2)c1	x	100	x	x	4	4.8*	2
CC(=O)c1ccc(N2CCN(c3ncc(C(F)(F)F)cc3Cl)CC2)cc1	i	104	-4	1	-1	-1	x
CCOC(=O)c1c(N)sc2c1CCC(C)C2 (centres undefined)	i	100	-1	-3	-1	-3	x
Cc1nccn1CC(=O)NN=Cc1cccc(O)c1	x	x	x	x	0	x	x
C=CCSc1nc2c(c(=O)[nH]c(=O)n2C)n1C/C=C(/C)Cl	i	107	2	0	2	6.7*	2
Cc1ccc(C(=O)NCCN2CCOCC2)c(Cl)c1	x	85	1	-2	x	6.0*	-1
O=C(Nc1ccccc1F)NC1CCCc2ccccc21 (centres undefined)	x	81	-2	-1	2	7.2*	-5
COC(=O)c1ccc(OC(=O)c2cccnc2SC)cc1	i	96	-1	0	1	-1	x
CCC(=O)N1N=C(c2cccs2)CC1c1ccc(C)cc1 (centres undefined)	i	105	-5	0	-18	7.8*	-6

Screens deposited in PubChem by several laboratories.
